Results taken from ChEMBL document CHEMBL3621107, “Ring fusion strategy for synthesis and lead optimization of sulfur-substituted anthra[1,2-c][1,2,5]thiadiazole-6,11-dione derivatives as promising scaffold of antitumor agents” (Eur J Med Chem, 2015).

Key:
Type in all cases: functional
CCRF-CEM = assay: Cytotoxicity against human CCRF-CEM cells after 48 hrs by SRB assay
In short: (§1)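 NCI-60 human tumour cell panel screen, second stage, run by the NCI Developmental Therapeutics Program. Compounds were tested at five concentrations (0.01, 0.1, 1, 10 and 100 μM). Percentage growth was plotted against log10 concentration for each cell line. GI50, TGI and LC50 were taken from these dose-response curves.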

MOLT-4 = assay: Cytotoxicity against human MOLT4 cells after 48 hrs by SRB assay; conditions: MOLT-4, 48 h
In short: (§2)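 Second-stage NCI-60 panel run by the NCI Developmental Therapeutics Program, covering nine tumour subpanels. Five concentrations were tested: 0.01, 0.1, 1, 10 and 100 μM. Percentage growth at each level was plotted against log10 drug concentration. GI50, TGI and LC50 were read from these dose-response curves. Subpanel MID values were divided into the full-panel MID to give selectivity ratios.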

SR = assay: Cytotoxicity against human SR cells after 48 hrs by SRB assay
In short: (§3)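 NCI-60 five-dose study run by NCI DTP at 0.01, 0.1, 1, 10 and 100 µM. Percentage growth at each level was plotted against log10 concentration for each line, and GI50, TGI and LC50 were read from the dose-response curves.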

HOP-92 = assay: Cytotoxicity against human HOP92 cells after 48 hrs by SRB assay; conditions: HOP-92, 48 h; in short: as §1
NCI-H322M = assay: Cytotoxicity against human NCI-H322M cells after 48 hrs by SRB assay; in short: as §2
NCI-H460 = assay: Cytotoxicity against human NCI-H460 cells after 48 hrs by SRB assay; conditions: NCI-H460, 48 h; in short: as §2
HT-29 = assay: Cytotoxicity against human HT-29 cells after 48 hrs by SRB assay; conditions: HT-29, 48 h; in short: as §1
KM12 = assay: Cytotoxicity against human KM12 cells after 48 hrs by SRB assay; conditions: KM12, 48 h; in short: as §1
SW-620 = assay: Cytotoxicity against human SW620 cells after 48 hrs by SRB assay; conditions: SW-620, 48 h; in short: as §3
SNB-75 = assay: Cytotoxicity against human SNB75 cells after 48 hrs by SRB assay; conditions: SNB-75, 48 h; in short: as §3
U-251 = assay: Cytotoxicity against human U251 cells after 48 hrs by SRB assay; conditions: U-251, 48 h; in short: as §3
LOX IMVI = assay: Cytotoxicity against human LOXIMVI cells after 48 hrs by SRB assay; in short: as §1
M14 = assay: Cytotoxicity against human M14 cells after 48 hrs by SRB assay; conditions: M14, 48 h; in short: as §1
UACC-257 = assay: Cytotoxicity against human UACC257 cells after 48 hrs by SRB assay; conditions: UACC-257, 48 h; in short: as §3
OVCAR-8 = assay: Cytotoxicity against human OVCAR8 cells after 48 hrs by SRB assay; conditions: OVCAR-8, 48 h; in short: as §2
NCI/ADR-RES = assay: Cytotoxicity against human NCI/ADR-RES cells after 48 hrs by SRB assay; in short: as §2
786-0 = assay: Cytotoxicity against human 786-0 cells after 48 hrs by SRB assay; conditions: 786-0, 48 h; in short: as §1
CAKI-1 = assay: Cytotoxicity against human Caki1 cells after 48 hrs by SRB assay; conditions: CAKI-1, 48 h; in short: as §1
RXF 393 = assay: Cytotoxicity against human RXF393 cells after 48 hrs by SRB assay; conditions: RXF 393, 48 h; in short: as §2
SN12C = assay: Cytotoxicity against human SN12C cells after 48 hrs by SRB assay; in short: as §2
PC-3 = assay: Cytotoxicity against human PC3 cells after 48 hrs by SRB assay; conditions: PC-3, 48 h; in short: as §2
DU-145 = assay: Cytotoxicity against human DU145 cells after 48 hrs by SRB assay; conditions: DU-145, 48 h; in short: as §1
MCF7 = assay: Cytotoxicity against human MCF7 cells after 48 hrs by SRB assay; conditions: MCF7, 48 h; in short: as §1
MDA-MB-231 = assay: Cytotoxicity against human MDA-MB-231 cells after 48 hrs by SRB assay; conditions: MDA-MB-231, 48 h; in short: as §2
BT-549 = assay: Cytotoxicity against human BT549 cells after 48 hrs by SRB assay; conditions: BT-549, 48 h; in short: as §1
MDA-MB-468 = assay: Cytotoxicity against human MDA-MB-468 cells after 48 hrs by SRB assay; conditions: MDA-MB-468, 48 h; in short: as §2
[1] = Cytotoxicity against human renal cancer cells assessed as growth inhibition after 48 hrs by SRB assay; conditions: Cancer cell lines
In short: (§4)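 Values come from the NCI-60 five-dose panel (0.01–100 µM). The subpanel MID is the mean GI50 over the lines of that tumour subpanel. The selectivity ratio is the full-panel MID divided by the subpanel MID; 3–6 is rated moderate and >6 high.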

[2] = Cytotoxicity against human prostate cancer cells assessed as growth inhibition after 48 hrs by SRB assay; conditions: Cancer cell lines; in short: as §4
[3] = Cytotoxicity against human breast cancer cells assessed as growth inhibition after 48 hrs by SRB assay; conditions: Cancer cell lines; in short: as §4
[4] = read-out: LC50 (the source's name)

Structure (SMILES): O=C1c2ccccc2C(=O)c2c1cc(SCc1ccccc1)c1nsnc21
- GI50 (CCRF-CEM): 1.3 µM
- LC50 (CCRF-CEM): > 50 µM
- TGI (CCRF-CEM): 5.06 µM
- GI50 (MOLT-4): 1.2 µM
- LC50 (MOLT-4): > 50 µM
- TGI (MOLT-4): 3.62 µM
- GI50 (SR): 1.99 µM
- LC50 (SR): > 50 µM
- TGI (SR): 13.1 µM
- GI50 (HOP-92): 6.05 µM
- LC50 (concentration giving 50% net cell kill) (HOP-92): > 50 µM
- TGI (HOP-92): > 50 µM
- GI50 (NCI-H322M): > 50 µM
- LC50 (concentration causing 50% net cell kill) (NCI-H322M): > 50 µM
- TGI (NCI-H322M): > 50 µM
- GI50 (NCI-H460): > 50 µM
- LC50 (concentration killing 50% of cells) (NCI-H460): 32.8 µM
- TGI (NCI-H460): 16.8 µM
- GI50 (HT-29): > 50 µM
- LC50 (HT-29): > 50 µM
- TGI (HT-29): > 50 µM
- GI50 (KM12): 19.5 µM
- LC50 (concentration killing 50% of cells) (KM12): > 50 µM
- TGI (KM12): > 50 µM
- GI50 (SW-620): 9.99 µM
- LC50 (50% lethal concentration) (SW-620): 35.1 µM
- TGI (SW-620): 18.7 µM
- GI50 (SNB-75): 8.26 µM
- LC50 (concentration killing 50% of cells) (SNB-75): 31 µM
- TGI (SNB-75): 16 µM
- GI50 (U-251): 6.46 µM
- LC50 (U-251): 30.3 µM
- TGI (U-251): 14 µM
- GI50 (LOX IMVI): 5.68 µM
- TGI (LOX IMVI): 12.8 µM
- CC50 (LOX IMVI; [4]): 29.1 µM
- GI50 (M14): 26 µM
- LC50 (M14): > 50 µM
- TGI (M14): > 50 µM
- GI50 (UACC-257): 9.05 µM
- LC50 (UACC-257): 35.4 µM
- TGI (UACC-257): 17.1 µM
- GI50 (OVCAR-8): 3.5 µM
- TGI (OVCAR-8): 25.8 µM
- CC50 (OVCAR-8; [4]): > 50 µM
- GI50 (NCI/ADR-RES): 12.9 µM
- LC50 (concentration killing 50% of cells) (NCI/ADR-RES): > 50 µM
- TGI (NCI/ADR-RES): > 50 µM
- GI50 (786-0): 12.3 µM
- LC50 (concentration killing 50% of cells) (786-0): > 50 µM
- TGI (786-0): 25.4 µM
- GI50 (CAKI-1): 9.68 µM
- LC50 (concentration causing 50% net cell kill) (CAKI-1): > 50 µM
- TGI (CAKI-1): 26.2 µM
- GI50 (RXF 393): 7.2 µM
- LC50 (concentration killing 50% of cells) (RXF 393): 27.4 µM
- TGI (RXF 393): 14 µM
- GI50 (SN12C): 7.16 µM
- TGI (SN12C): 14.5 µM
- CC50 (SN12C; [4]): 29.3 µM
- GI50 (PC-3): 10.8 µM
- LC50 (concentration killing 50% of cells) (PC-3): 50.1 µM
- TGI (PC-3): 43.4 µM
- GI50 (DU-145): 10.2 µM
- LC50 (DU-145): 38.8 µM
- TGI (DU-145): 19.9 µM
- GI50 (MCF7): 8.33 µM
- LC50 (concentration killing 50% of cells) (MCF7): 34.7 µM
- TGI (MCF7): 17 µM
- GI50 (MDA-MB-231): 5.14 µM
- LC50 (concentration killing 50% of cells) (MDA-MB-231): 34.8 µM
- TGI (MDA-MB-231): 13.4 µM
- GI50 (BT-549): 15.2 µM
- LC50 (BT-549): > 50 µM
- TGI (BT-549): 28.4 µM
- GI50 (MDA-MB-468): 0.89 µM
- LC50 (MDA-MB-468): 4.21 µM
- TGI (MDA-MB-468): 1.93 µM
- GI50 [1]: 12.7 µM
- GI50 [2]: 10.5 µM
- GI50 [3]: 8 µM
